Source: ChEMBL document CHEMBL3745600, “2-Amino-thiophene derivatives present antileishmanial activity mediated by apoptosis and immunomodulation in vitro” (Eur J Med Chem, 2015)
≈ marks a conversion by molar mass, not a printed value. Calls of active or inactive are those of the source. The rule behind the calls is not given here.

Tests used:
[1] = system: Leishmania amazonensis; experiment: Antileishmanial activity against promastigotes of Leishmania amazonensis IFLA/BR/67/PH8 assessed as induction of late apoptosis using Annexin-V/PI staining at IC50 after 4 hrs by flow cytometry (reference value: 12.05%); format: functional
[2] = Selectivity index, ratio of HC50 for human RBC to IC50 for axenic amastigotes of Leishmania amazonensis IFLA/BR/67/PH8
In short: (§1)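 Promastigote values came from haemocytometer counts after 72 h at 25°C. Axenic amastigote values came from MTT readings after 24 h at 32°C, using amastigotes differentiated at pH 4.6. All 50% values were obtained by probit regression.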

[3] = Cytotoxicity against Swiss mouse peritoneal macrophages after 24 hrs by MTT assay; format: cell-based, Peritoneal macrophage cell
In short: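 Macrophages were collected from Swiss mice 5 days after thioglycollate (3%) elicitation. About 1 x 10^6 cells per well were incubated in RPMI 1640 with 10% heat-inactivated FBS and compound for 24 h at 37°C, 5% CO₂. MTT was added for 4 h, followed by 10% SDS, and absorbance was read at 540 nm. CC50 was obtained by probit regression.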

[4] = system: Peritoneal macrophage cell; experiment: Immunomodulatory activity in Swiss mouse peritoneal macrophages infected with promastigotes form of Leishmania amazonensis IFLA/BR/67/PH8 assessed as increase of IL-10 production at 6.25 to 25 uM after 72 hrs by sandwich ELISA; format: functional, cell-based
In short: (§2)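 Supernatants came from infected macrophages treated for 72 h at 37°C, 5% CO₂. TNF-α, IL-12 and IL-10 were measured by sandwich ELISA at 450 nm against murine recombinant cytokine standards. NO was estimated as nitrite by the Griess reaction at 540 nm against a sodium nitrite standard. LPS (10 mg/L) served as positive control. Three experiments were run in triplicate.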

[5] = Selectivity index, ratio of CC50 for Swiss mouse peritoneal macrophages to EC50 for axenic amastigotes of Leishmania amazonensis IFLA/BR/67/PH8; in short: as §1
[6] = system: Peritoneal macrophage cell; experiment: Immunomodulatory activity in Swiss mouse peritoneal macrophages infected with promastigotes form of Leishmania amazonensis IFLA/BR/67/PH8 assessed as increase of IL-12 production at 6.25 to 25 uM after 72 hrs by sandwich ELISA; format: functional, cell-based; in short: as §2
[7] = system: Leishmania amazonensis; experiment: Antileishmanial activity against promastigotes of Leishmania amazonensis IFLA/BR/67/PH8 assessed as induction of early apoptosis using Annexin-V staining at 4 times IC50 after 4 hrs by flow cytometry (reference value: 8.3%); format: functional
[8] = system: Leishmania amazonensis; experiment: Antileishmanial activity against promastigotes of Leishmania amazonensis IFLA/BR/67/PH8 assessed as induction of late apoptosis using Annexin-V/PI staining at 4 times IC50 after 4 hrs by flow cytometry (reference value: 12.05%); format: functional
[9] = system: Leishmania amazonensis; experiment: Antileishmanial activity against promastigotes of Leishmania amazonensis IFLA/BR/67/PH8 assessed as induction of necrosis using Annexin-V-FITC/PI staining at 2 times IC50 after 4 hrs by flow cytometry (reference value: 2.6%); format: functional
[10] = system: Leishmania amazonensis; experiment: Antileishmanial activity against promastigotes of Leishmania amazonensis IFLA/BR/67/PH8 assessed as induction of DNA fragmentation at 1 to 4 times IC50 after 24 hrs by agarose gel electrophoresis; format: functional, organism-based
In short: (§3)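 Genomic DNA was extracted with phenol/chloroform and run on agarose with GelRed (1:500) for 1 h at […]. Fragmentation was viewed under UV as a qualitative read-out.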

[11] = system: Peritoneal macrophage cell; experiment: Immunomodulatory activity in Swiss mouse peritoneal macrophages infected with promastigotes form of Leishmania amazonensis IFLA/BR/67/PH8 assessed as increase of TNFalpha production at 6.25 to 25 uM after 72 hrs by sandwich ELISA; format: functional, cell-based; in short: as §2
[12] = Toxicity in human RBC assessed as induction of hemolytic activity after 1 hr by spectrometer analysis; format: cell-based, Erythrocyte; settings: red blood cells (RBC)
In short: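 A 5% suspension of human erythrocytes in PBS was mixed 4:1 with serial compound dilutions and incubated 1 h at 37°C. The reaction was stopped with PBS (pH 7.2) and spun 10 min at 1000 x g, and supernatant absorbance was read at 540 nm. Haemolysis was expressed relative to a drug-free blank and to water-induced total lysis. HC50 was obtained by probit regression.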

[13] = system: Leishmania amazonensis; experiment: Antileishmanial activity against promastigotes of Leishmania amazonensis IFLA/BR/67/PH8 assessed as induction of necrosis using Annexin-V-FITC/PI staining at IC50 after 4 hrs by flow cytometry (reference value: 2.6%); format: functional
[14] = system: Leishmania amazonensis; experiment: Antileishmanial activity against promastigotes of Leishmania amazonensis IFLA/BR/67/PH8 assessed as induction of early apoptosis using Annexin-V staining at 2 times IC50 after 4 hrs by flow cytometry (reference value: 8.3%); format: functional
[15] = system: Leishmania amazonensis; experiment: Antileishmanial activity against promastigotes of Leishmania amazonensis IFLA/BR/67/PH8 assessed as viable cells using Annexin-V staining at IC50 after 4 hrs by flow cytometry (reference value: 77%); format: functional
[16] = system: Leishmania amazonensis; experiment: Antileishmanial activity against promastigotes of Leishmania amazonensis IFLA/BR/67/PH8 assessed as induction of late apoptosis using Annexin-V/PI staining at 2 times IC50 after 4 hrs by flow cytometry (reference value: 12.05%); format: functional
[17] = Selectivity index, ratio of CC50 for Swiss mouse peritoneal macrophages to IC50 for promastigotes of Leishmania amazonensis IFLA/BR/67/PH8; format: functional; in short: as §1
[18] = Selectivity index, ratio of HC50 for human RBC to IC50 for promastigotes of Leishmania amazonensis IFLA/BR/67/PH8; in short: as §1
[19] = system: Leishmania amazonensis; experiment: Antileishmanial activity against promastigotes of Leishmania amazonensis IFLA/BR/67/PH8 assessed as induction of necrosis using Annexin-V-FITC/PI staining at 4 times IC50 after 4 hrs by flow cytometry (reference value: 2.6%); format: functional
[20] = system: Leishmania amazonensis; experiment: Antileishmanial activity against promastigotes of Leishmania amazonensis IFLA/BR/67/PH8 assessed as viable cells using Annexin-V staining at 2 times IC50 after 4 hrs by flow cytometry (reference value: 77%); format: functional
[21] = system: Leishmania amazonensis; experiment: Antileishmanial activity against promastigotes of Leishmania amazonensis IFLA/BR/67/PH8 assessed as viable cells using Annexin-V staining at 4 times IC50 after 4 hrs by flow cytometry (reference value: 77%); format: functional
[22] = system: Leishmania amazonensis; experiment: Antileishmanial activity against axenic amastigotes of Leishmania amazonensis IFLA/BR/67/PH8 infected in Swiss mouse peritoneal macrophages assessed as reduction of survival rate after 24 hrs by light microscopy analysis; format: functional, organism-based
In short: (§4)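 Peritoneal macrophages were plated on glass coverslips at 1 x 10^6 cells/mL in supplemented RPMI 1640 and allowed to adhere for 2 h at 34°C, 5% CO₂. They were infected for 3 h with stationary-phase promastigotes at 10 parasites per macrophage, washed with PBS, then exposed to compound for 24 or 72 h. Coverslips were fixed and Panoptic-stained, and 300 macrophages per coverslip were counted by light microscopy. EC50 was derived by probit regression.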

[23] = system: Leishmania amazonensis; experiment: Antileishmanial activity against promastigotes of Leishmania amazonensis IFLA/BR/67/PH8 assessed as induction of early apoptosis using Annexin-V staining at IC50 after 4 hrs by flow cytometry (reference value: 8.3%); format: functional
[24] = system: Leishmania amazonensis; experiment: Antileishmanial activity against promastigotes of Leishmania amazonensis IFLA/BR/67/PH8 after 72 hrs by Neubauer haemocytometer counting; settings: IFLA/BR/67/PH8, 72 h
[25] = system: Leishmania amazonensis; experiment: Antileishmanial activity against axenic amastigotes of Leishmania amazonensis IFLA/BR/67/PH8 after 24 hrs by MTT assay; settings: IFLA/BR/67/PH8, 24 h
[26] = system: Leishmania amazonensis; experiment: Antileishmanial activity against axenic amastigotes of Leishmania amazonensis IFLA/BR/67/PH8 infected in Swiss mouse peritoneal macrophages assessed as reduction of survival rate after 72 hrs by light microscopy analysis; format: functional, organism-based; in short: as §4
[27] = system: Leishmania amazonensis; experiment: Antileishmanial activity against promastigotes of Leishmania amazonensis IFLA/BR/67/PH8 assessed as induction of DNA fragmentation at IC50 after 24 hrs by agarose gel electrophoresis; format: functional, organism-based; in short: as §3
[28] = system: Peritoneal macrophage cell; experiment: Immunomodulatory activity in Swiss mouse peritoneal macrophages infected with promastigotes form of Leishmania amazonensis IFLA/BR/67/PH8 assessed as increase of nitric oxide production at 6.25 to 25 uM after 72 hrs by Griess assay; format: functional, cell-based; in short: as §2

IC50 [24] [µM] | SMILES | Activity [1] [%] | Selectivity Index [2] | CC50 at 24 h [3] [µM] | Ratio CC50/EC50 [5] | Activity [7] [%] | Activity [8] [%] | Activity [9] [%] | HC50 at 1 h [12] [µM] | Activity [13] [%] | Activity [14] [%] | Activity [15] [%] | Activity [16] [%] | Ratio CC50/IC50 [17] | Selectivity Index [18] | Activity [19] [%] | Activity [20] [%] | Activity [21] [%] | Activity [23] [%] | EC50 [25] [µM] | also measured
3.65 | N#Cc1c(/N=C/c2cc3cc(Br)ccc3[nH]2)sc2c1CCCCC2 | 9.06 | > 39.8 | 32 | 1.59 | 4.3 | 27.1 | 22.7 | > 800 | 6.1 | 5.6 | 79.9 | 27.3 | 8.77 | > 219 | 53.2 | 44.3 | 15.3 | 4.8 | 20.1 | Activity [4]: inactive; Activity [6]: Active; Activity [10]: Active; Activity [11]: Active; Activity [22]: Dose-dependent effect; Activity [26]: Dose-dependent effect
0.17 | C[C@@H]1[C@H](O)[C@@H](C)/C=C/C=C/C=C/C=C/C=C/C=C/C=C/[C@H](O[C@@H]2O[C@H](C)[C@@H](O)[C@H](N)[C@@H]2O)C[C@@H]2O[C@](O)(C[C@@H](O)C[C@@H](O)[C@H](O)CC[C@@H](O)C[C@@H](O)CC(=O)O[C@H]1C)C[C@H](O)[C@H]2C(=O)O [AMPHOTERICIN B] | 23.8 | 50.4 | 0.18 | 0.78 | 10.3 | 42.2 | 5.2 | 11.6 | 2.8 | 10.4 | 67.2 | 38.8 | 1.05 | 68.2 | 8.6 | 45.5 | 38.8 | 6 | 0.23 | Activity [27]: Active; EC50 ([26]; IFLA/BR/67/PH8, 72 h): 169 µg/mL (≈ 183 µM)
7.37 | N#Cc1c(/N=C/c2cc3ccccc3[nH]2)sc2c1CCCCC2 | 11.6 | 45.5 | 49.1 | 3.1 | 4.06 | 25.2 | 31.6 | 721 | 12.1 | 3.5 | 72.2 | 15.6 | 6.65 | 97.9 | 54.9 | 19 | 15.7 | 4.07 | 15.8 | Activity [4]: inactive; Activity [6]: inactive; Activity [10]: Active; Activity [11]: inactive; Activity [28]: inactive; Activity [22]: Dose-dependent effect; Activity [26]: Dose-dependent effect
